The record followed here is ChEMBL document CHEMBL1158748, “Microbial hydroxylation of bufalin by Cunninghamella blakesleana and Mucor spinosus” (J Nat Prod, 2005).

Holding throughout (type): functional, cell-based
One assay relates to Bel-7402. Nature of the assay: Cytotoxicity against human Bel7402 cells after 72 hrs by MTT assay. The settings on record: Bel-7402, 72 h. An outline of the steps: (§1)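 Cells kept in RPMI 1640 with 10% (v/v) FBS and plated in 96-well plates. Test compounds added at dilutions of 10^-3-10² µmol/L, then incubated 72 h at 37 °C under 5% CO₂. Survival read by MTT. IC50 taken as the concentration (µmol/L) giving 50% inhibition of cell growth.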

In the next assay the test system is BGC-823. In words: Cytotoxicity against human BGC823 cells after 72 hrs by MTT assay. The settings on record: BGC-823, 72 h. The method, boiled down:
as §1
Background: Formazan colour is commonly taken as a measure of viable cells.

Another assay deals with HeLa. Nature of the assay: Cytotoxicity against human HeLa cells after 72 hrs by MTT assay. An outline of the steps: as §1

Usually IC50 stands for the concentration that gives 50% inhibition. Consider `C[C@]12CC[C@H](O)C[C@H]1CC[C@@H]1[C@@H]2C[C@H](O)[C@]2(C)[C@@H](c3ccc(=O)oc3)CC[C@]12O`, for which the IC50 was 410 nM in the assay on Bel-7402, 420 nM with BGC-823 and 60 nM in the assay on HeLa.

As to `C[C@]12CC[C@H](O)C[C@H]1C[C@H](O)[C@@H]1[C@@H]2C[C@H](O)[C@]2(C)[C@@H](c3ccc(=O)oc3)CC[C@]12O`, the IC50 in the assay on Bel-7402 worked out at 2900 nM; with BGC-823 it was 5300 nM; with HeLa, 60 nM.

As to `C[C@]12CC[C@H](O)C[C@@]1(O)C[C@H](O)[C@@H]1[C@@H]2CC[C@]2(C)[C@@H](c3ccc(=O)oc3)CC[C@]12O`, in the assay on HeLa, half-maximal inhibition (IC50) required 22 nM.

`C[C@]12CC[C@H](O)C[C@H]1CC[C@@H]1[C@@H]2C[C@@H](O)[C@]2(C)[C@@H](c3ccc(=O)oc3)CC[C@]12O`: the IC50 was determined as 26 nM with Bel-7402, 31 nM with BGC-823 and 7.6 nM in the assay on HeLa.

For `C[C@]12CC[C@H](O)C[C@H]1CC[C@@H]1[C@@H]2CC[C@]2(C)[C@@H](c3ccc(=O)oc3)CC[C@]12O` [BUFALIN], the IC50 in the assay with Bel-7402 amounted to 7 nM; in the assay on BGC-823, 45 nM; in the assay with HeLa it was 28 nM.
